Results: ChEMBL document CHEMBL1121655, “Methylangelicins: new potential agents for the photochemotherapy of psoriasis. Structure-activity study on the dark and photochemical interactions with DNA” (J Med Chem, 1981)
≈ marks a conversion by molar mass, not a printed value. One block for each compound: values may come before it.

Tests used:
[1] = Water solubility (solubility in mol/L); type: ADME; conditions: read-out: S
Nucleic Acid [2] = experiment: (§1) Compound was evaluated for association constant in the calf thymus DNA; type: functional; conditions: Bos taurus
In short: (§2)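 Equilibrium dialysis at 25 ± 0.05 °C in the dark, 12 h with shaking, across a cellophane membrane. Tritiated angelicin at slightly below its water solubility in 0.02 M NaCl with 1 mM EDTA, against DNA at 3×10^-3 to 3×10^-4 M. Both phases counted by scintillation to give r and c. K and n fitted iteratively to the McGhee–von Hippel equation.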

Nucleic Acid [3] = experiment: Compound was evaluated for rate constant in the calf thymus DNA; type: functional; conditions: Bos taurus
In short: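 DNA at 2.3×10^-3 M in 2×10^-3 M NaCl and 1×10^-3 M EDTA with 3×10^-5 M labeled furocoumarin. Irradiated at 365 nm, 1.07×10^16 quanta s^-1 mL^-1, for increasing times in a thermostatted bath. Complexed fraction at time 0 taken from dialysis at 2 mM NaCl with ligand:nucleotide 1:76.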

Ehrlich [4] = experiment: Compound was evaluated for the inhibition of DNA synthesis in Ehrlich Ascites tumor cells by irradiation (365 nm) at 1.9 x 10 e-5M; type: functional
In short: (§3)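 Ehrlich ascites cells, 2×10^7 cells/mL in Hank's solution, on ice with 1.9×10^-5 M compound, irradiated by HPW 125 lamp at 20 cm (2.02×10^16 quanta/s). Then 2×10^6 cells pulsed 15 min at 37 °C with 1 μCi [3H]thymidine (DNA) or [3H]uridine (RNA). TCA-insoluble counts as % of untreated. Each dose at least in duplicate. D50 = UV dose giving 50% inhibition.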

Ehrlich [5] = experiment: Compound was evaluated for the inhibition of RNA synthesis in Ehrlich Ascites tumor cells by irradiation (365 nm) at 1.9 x 10 e-5M; type: functional; in short: as §3
Nucleic Acid [6] = experiment: as §1; type: nucleic-acid assay; conditions: Bos taurus; in short: as §2

SMILES: O=c1ccc2ccc3occc3c2o1 [ANGELICIN]
solubility [1]: 20 µg/mL (≈ 107 µM)
K (Nucleic Acid [2]): 560
Rate constant (Nucleic Acid [3]): 0.011 min⁻¹
D50 (Ehrlich [4]): 2.5e+19 quanta
D50 (Ehrlich [5]): 2.33e+19 quanta

SMILES: Cc1cc2c(ccc3c(C)cc(=O)oc32)o1
D50 (Ehrlich [4]): 1.09e+19 quanta
D50 (Ehrlich [5]): 1.35e+19 quanta
K (Nucleic Acid [6]): 1450

SMILES: Cc1cc2c(cc(C)c3ccc(=O)oc32)o1
solubility [1]: 3 µg/mL (≈ 14 µM)
K (Nucleic Acid [2]): 1750
Rate constant (Nucleic Acid [3]): 0.027 min⁻¹
D50 (Ehrlich [4]): 1.38e+19 quanta
D50 (Ehrlich [5]): 6.6e+18 quanta

SMILES: O=c1ccc2cc3ccoc3cc2o1 [PSORALEN]
D50 (Ehrlich [4]): 9.1e+18 quanta
D50 (Ehrlich [5]): 1.4e+19 quanta

SMILES: Cc1cc2occc2c2oc(=O)ccc12
solubility [1]: 4.5 µg/mL (≈ 22.5 µM)
K (Nucleic Acid [2]): 1560
Rate constant (Nucleic Acid [3]): 0.034 min⁻¹
D50 (Ehrlich [4]): 9.1e+18 quanta
D50 (Ehrlich [5]): 8.3e+18 quanta

Second part, led by results:

solubility [1]: 12 µg/mL (≈ 59.9 µM)
SMILES: Cc1cc2c(ccc3ccc(=O)oc32)o1
K (Nucleic Acid [2]): 1200
Rate constant (Nucleic Acid [3]): 0.021 min⁻¹
D50 (Ehrlich [4]): 1.66e+19 quanta
D50 (Ehrlich [5]): 1.74e+19 quanta

solubility [1]: 4 µg/mL (≈ 20 µM)
SMILES: Cc1cc(=O)oc2c1ccc1occc12
K (Nucleic Acid [2]): 1400
Rate constant (Nucleic Acid [3]): 0.016 min⁻¹
D50 (Ehrlich [4]): 2.4e+19 quanta
D50 (Ehrlich [5]): 1.81e+19 quanta
